Our source for the inhibition in vivo and Activity values is ChEMBL document CHEMBL1157044, “Synthesis, biological and medicinal significance of S-glycosido-thieno[2,3-d]-pyrimidines as new anti-inflammatory and analgesic agents” (Eur J Med Chem, 2010).

Series [1] concerns Mus musculus. Nature of the series: Antiinflammatory activity in Swiss albino mouse assessed as inhibition of carrageenan-induced paw edema at 100 mg/kg, po administered 60 mins before carrageenan challenge measured after 90 mins. It counts as functional. The procedure, abridged: (§1)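 Mice fasted overnight, gavaged with suspension in 0.5% carboxymethyl cellulose or vehicle. 60 min later, 0.5 mg/25 µL carrageenan in 154 mM saline injected subplantar into right hind paw, saline into left. Right-minus-left footpad thickness by dial gauge every 90 min over 6 h; % inhibition versus control, mean ± SEM, two-tailed t-test. Indometacin reference.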
(In the carrageenan paw model, swelling and tenderness develop within hours.)

In series [2] the test system is Mus musculus. Nature of the series: Antiinflammatory activity in Swiss albino mouse assessed as inhibition of carrageenan-induced paw edema at 100 mg/kg, po administered 60 mins before carrageenan challenge measured after 180 mins. It counts as functional. The procedure, abridged: as §1
Series [3] deals with Mus musculus. Nature of the series: Antiinflammatory activity in Swiss albino mouse assessed as inhibition of carrageenan-induced paw edema at 100 mg/kg, po administered 60 mins before carrageenan challenge measured after 270 mins. The class given is functional. The procedure, abridged:
as §1

The subject of series [4] is Mus musculus. Nature of the series: Antiinflammatory activity in Swiss albino mouse assessed as inhibition of carrageenan-induced paw edema at 100 mg/kg, po administered 60 mins before carrageenan challenge measured after 360 mins. The class given is functional. A digest of the protocol: as §1
In series [5] the test system is Mus musculus. Nature of the series: Analgesic activity in Swiss albino mouse assessed as p-benzoquinone-induced writhing at 100 mg/kg, po administered 60 mins before benzoquinone challenge. It counts as functional. A digest of the protocol:
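Mice fasted overnight with water allowed, dosed by gavage with suspension in 0.5% carboxymethyl cellulose; vehicle controls. 60 min later, i.p. 0.1 mL/10 g of 2.5% (v/v) p-benzoquinone in distilled water. Writhes counted individually for 15 min starting 5 min post-injection; % change from vehicle writhing controls, mean ± SEM, two-tailed t-test. Aspirin reference.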

The test system of series [6] is Mus musculus. Nature of the series: Toxicity in Swiss albino mouse assessed as gastric ulceration at 100 mg/kg, po. The class given is organism-based, Stomach. Also on record: dose 100 mg/kg, route oral. To be noted: in vivo. The procedure, abridged: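 Mice fasted the day before (water allowed), given 100 mg/kg orally by gavage as suspension in 0.5% carboxymethyl cellulose; vehicle controls. Carrageenan paw oedema followed over 6 h. Immediately after last paw measurement, animals sacrificed under ether anaesthesia, stomachs removed and examined under dissecting microscope; stomach with one or more ulcers scored positive; expressed as ulcerated/total (n=6 per group).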

One may read the inhibition in vivo as the drop in the measured response relative to a control, in per cent. As for `COc1ccc2c(c1)c(CC(=O)O)c(C)n2C(=O)c1ccc(Cl)cc1` [INDOMETHACIN], the inhibition in vivo at 100 mg/kg in the series on Mus musculus [1] was determined as 29.5%; in the series on Mus musculus [2], 30.6%; in the series on Mus musculus [3] it was 41.9%; in the series on Mus musculus [4], 42.7%.
In the case of `CC(=O)c1sc2c(c1C)C(=O)N(N)C(S[C@@H]1O[C@H](CO)[C@H](O)[C@H](O)[C@H]1O)N2` (stereo partly drawn), the inhibition in vivo at 100 mg/kg in the series with Mus musculus [1] came to 14.4%; with Mus musculus [2], 16.6%; in the series with Mus musculus [3], 17.5%; in the series on Mus musculus [4] it was 20.7%; in the series with Mus musculus [5], 35.7%.
In the case of `CCOC(=O)c1sc2nc(S[C@@H]3O[C@H](COC(C)=O)[C@@H](OC(C)=O)[C@H](OC(C)=O)[C@H]3OC(C)=O)n(N)c(=O)c2c1C`, the inhibition in vivo at 100 mg/kg in the series with Mus musculus [1] was 13.2%; with Mus musculus [2] it was 14.7%; in the series with Mus musculus [3], 20.3%; with Mus musculus [4] it was 22.3%; in the series on Mus musculus [5], 37.9%.
In the case of `CC(=O)OC[C@H]1O[C@@H](Sc2nc3sc(C(C)=O)c(C)c3c(=O)n2N)[C@H](OC(C)=O)[C@@H](OC(C)=O)[C@H]1OC(C)=O`, the inhibition in vivo at 100 mg/kg with Mus musculus [1] was 14.9%; with Mus musculus [2], 7.8%; in the series with Mus musculus [3], 10.5%; in the series with Mus musculus [4], 13.1%; in the series on Mus musculus [5] it was 13.8%.
On to `CCOC(=O)c1sc2c(c1C)C(=O)N(N)C(S[C@@H]1O[C@H](CO)[C@@H](O)[C@H](O)[C@H]1O)N2` (stereo partly drawn), for which the inhibition in vivo at 100 mg/kg in the series with Mus musculus [1] amounted to 29.7%; in the series with Mus musculus [2], 31.2%; in the series on Mus musculus [3] it was 33.9%; with Mus musculus [4], 34.4%; in the series on Mus musculus [5] it was 51%.
As for `CCOC(=O)c1sc2nc(S[C@@H]3O[C@H](CO)[C@H](O)[C@H](O)[C@H]3O)n(N)c(=O)c2c1C`, the Activity result in the series with Mus musculus [6] is reported as “Non-toxic”.
For `CCOC(=O)c1sc2nc(S[C@@H]3O[C@H](COC(C)=O)[C@@H](OC(C)=O)[C@@H]3OC(C)=O)n(N)c(=O)c2c1C`, the inhibition in vivo at 100 mg/kg with Mus musculus [1] was determined as 32.1%; in the series on Mus musculus [2] it was 35.6%; in the series with Mus musculus [3], 35.9%; in the series on Mus musculus [4] it was 38.9%; with Mus musculus [5] it was 53.3%. The Activity result with Mus musculus [6] is listed as “Non-toxic”.
As for `CCOC(=O)c1sc2nc(S[C@@H]3O[C@H](CO)[C@@H](O)[C@@H]3O)n(N)c(=O)c2c1C`, the inhibition in vivo at 100 mg/kg in the series on Mus musculus [1] was found to be 32.1%; in the series on Mus musculus [2], 35.6%; in the series with Mus musculus [3], 35.9%; with Mus musculus [4] it was 38.9%; in the series on Mus musculus [5], 53.3%. Also, in the series with Mus musculus [6], the Activity result was “Non-toxic”.
For `CC(=O)Oc1ccccc1C(=O)O` [ASPIRIN], the inhibition in vivo at 100 mg/kg in the series with Mus musculus [5] is 51.9%.
With `CC(=O)OC[C@H]1O[C@@H](Sc2nc3sc(C(C)=O)c(C)c3c(=O)n2N)[C@@H](OC(C)=O)[C@@H]1OC(C)=O`, the inhibition in vivo at 100 mg/kg stood at 28.5% with Mus musculus [1]; 29.8% in the series on Mus musculus [2]; 28.6% with Mus musculus [3]; 35.6% with Mus musculus [4]; 48.8% with Mus musculus [5]. The Activity entry in the series on Mus musculus [6] is listed as “Non-toxic”.
On to `CC(=O)c1sc2nc(S[C@@H]3O[C@H](CO)[C@@H](O)[C@@H]3O)n(N)c(=O)c2c1C`, for which the inhibition in vivo at 100 mg/kg in the series with Mus musculus [1] came to 28.5%; with Mus musculus [2], 29.8%; in the series with Mus musculus [3], 28.6%; in the series on Mus musculus [4], 35.6%; in the series with Mus musculus [5], 48.8%. Besides, in the series on Mus musculus [6], the Activity entry was “Non-toxic”.
On to `CC(=O)OC[C@H]1O[C@@H](Sc2nc3sc(C(C)=O)c(C)c3c(=O)n2N)[C@H](OC(C)=O)[C@@H](OC(C)=O)[C@@H]1OC(C)=O`, for which the inhibition in vivo at 100 mg/kg is 25.7% in the series with Mus musculus [1]; 23.9% with Mus musculus [2]; 29.9% in the series on Mus musculus [3]; 34.2% in the series on Mus musculus [4]; 45.4% in the series on Mus musculus [5]. For the same molecule, the Activity entry in the series on Mus musculus [6] was “Non-toxic”.
As for `CC(=O)c1sc2[nH]c(=S)n(N)c(=O)c2c1C`, the inhibition in vivo at 100 mg/kg was found to be 6.1% with Mus musculus [1]; 7.8% in the series on Mus musculus [2]; 8.3% in the series with Mus musculus [3]; 8.5% with Mus musculus [4]; 35.7% in the series with Mus musculus [5]. Further, the Activity result in the series with Mus musculus [6] is “Non-toxic”.
`CCOC(=O)c1sc2[nH]c(=S)n(N)c(=O)c2c1C`: the inhibition in vivo at 100 mg/kg with Mus musculus [1] is 1.2%; in the series on Mus musculus [2] it was 6.1%; with Mus musculus [3], 8.3%; in the series on Mus musculus [4] it was 8.5%; in the series on Mus musculus [5], 23.9%. Besides, in the series on Mus musculus [6], the Activity result is “Non-toxic”.
